From ChEMBL document CHEMBL2074468, “Identification of multispecific organic anion transporter 2 expressed predominantly in the liver” (FEBS Lett, 1998)

How the values were obtained:
[1] = target: T1, Solute carrier family 22 member 7 (Rattus norvegicus, UniProt Q5RLM2); assay: TP_TRANSPORTER: inhibition of Salicylate uptake (salicylate: 1 uM, Enalapril: 1000 uM) in Xenopus laevis oocytes; format: functional, cell-based; conditions: oocyte
T1 sequence (Q5RLM2 whole entry): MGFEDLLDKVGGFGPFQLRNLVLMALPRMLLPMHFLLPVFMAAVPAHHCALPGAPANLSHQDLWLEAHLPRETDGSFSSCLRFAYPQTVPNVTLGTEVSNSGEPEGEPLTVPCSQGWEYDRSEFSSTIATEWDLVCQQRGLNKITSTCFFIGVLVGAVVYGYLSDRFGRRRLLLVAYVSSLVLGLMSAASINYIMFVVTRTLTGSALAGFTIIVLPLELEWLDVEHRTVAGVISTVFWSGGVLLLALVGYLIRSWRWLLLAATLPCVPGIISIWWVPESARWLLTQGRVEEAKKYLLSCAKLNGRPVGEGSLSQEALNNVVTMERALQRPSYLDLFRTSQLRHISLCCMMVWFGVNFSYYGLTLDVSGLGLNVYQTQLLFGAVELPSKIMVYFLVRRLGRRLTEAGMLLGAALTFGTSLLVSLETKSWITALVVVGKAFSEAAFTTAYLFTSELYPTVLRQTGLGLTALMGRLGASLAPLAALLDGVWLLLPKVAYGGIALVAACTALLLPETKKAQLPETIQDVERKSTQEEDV
Method in brief: (§1)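 Rat liver NLT/OAT2 (L5) cRNA (10 ng capped) was injected into defolliculated oocytes, which were kept 2–3 days at 18°C in gentamicin Barth's, pH 7.4. Uptake of 1 μM [14C]salicylate was measured in ND96 (pH 7.4) at room temperature, with or without inhibitor (1 mM; BSP 250 μM). Results are % of L5-mediated uptake without inhibitor, mean±S.E.M., n=5–8 oocytes.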

[2] = target: T1, Solute carrier family 22 member 7; assay: (§2) TP_TRANSPORTER: uptake in Xenopus laevis oocytes; format: functional, cell-based; conditions: oocyte
Method in brief: (§3)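 Oocytes were injected with 10 ng capped L5 cRNA or left as controls, then held 2–3 days at 18°C. Radiolabeled substrates ([14C]α-ketoglutarate 7 μM, [3H]PGE2 6 nM, [3H]methotrexate 1 μM, [14C]acetylsalicylate 20 μM, [14C]PAH 20 μM) were taken up for 1 h in ND96, pH 7.4, at room temperature. Mean±S.E.M., n=5–8.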

[3] = target: T1, Solute carrier family 22 member 7; assay: TP_TRANSPORTER: inhibition of Salicylate uptake (salicylate: 1 uM, Cefoperazone: 1000 uM) in Xenopus laevis oocytes; format: functional, cell-based; conditions: oocyte; method in brief: as §1
[4] = target: T1, Solute carrier family 22 member 7; assay: TP_TRANSPORTER: inhibition of Salicylate uptake (salicylate: 1 uM, ICG: 1000 uM) in Xenopus laevis oocytes; format: functional, cell-based; conditions: oocyte; method in brief: as §1
[5] = target: T1, Solute carrier family 22 member 7; assay: TP_TRANSPORTER: inhibition of Salicylate uptake (salicylate: 1 uM, Rifampicin: 1000 uM) in Xenopus laevis oocytes; format: functional, cell-based; conditions: oocyte; method in brief: as §1
[6] = target: T1, Solute carrier family 22 member 7; assay: TP_TRANSPORTER: inhibition of Salicylate uptake (salicylate: 1 uM, BSP: 250 uM) in Xenopus laevis oocytes; format: functional, cell-based; conditions: oocyte; method in brief: as §1
[7] = substrate: O=C(O)CCC(=O)C(=O)O; assay: as §2; format: functional, cell-based, Oocyte; method in brief: as §3
[8] = substrate: O=C(O)c1ccccc1O; assay: cells, lysate or membranes named

## CCOC(=O)[C@H](CCc1ccccc1)N[C@@H](C)C(=O)N1CCC[C@H]1C(=O)O
[1]
  Activity: inhibitor [(at a rough estimate) 80 % of control]

## Nc1ccc(C(=O)NCC(=O)O)cc1 [AMINOHIPPURIC ACID]
[2]
  Activity: substrate [+]

## CC(=O)Oc1ccccc1C(=O)O [ASPIRIN]
[2]
  Activity: substrate [+]

## CCN1CCN(C(=O)N[C@@H](C(=O)N[C@@H]2C(=O)N3C(C(=O)O)=C(CSc4nnnn4C)CS[C@H]23)c2ccc(O)cc2)C(=O)C1=O [CEFOPERAZONE]
[3]
  Activity: inhibitor [(at a rough estimate) 15 % of control]

## CCCCC[C@H](O)/C=C/[C@H]1[C@H](O)CC(=O)[C@@H]1C/C=C\CCCC(=O)O [DINOPROSTONE]
[2]
  Activity: substrate [+]

## CC1(C)C(/C=C/C=C/C=C/C=C2/N(CCCCS(=O)(=O)[O-])c3ccc4ccccc4c3C2(C)C)=[N+](CCCCS(=O)(=O)[O-])c2ccc3ccccc3c21.[Na+] [INDOCYANINE GREEN]
[4]
  Activity: inhibitor [(at a rough estimate) 10 % of control]

## CN(Cc1cnc2nc(N)nc(N)c2n1)c1ccc(C(=O)N[C@@H](CCC(=O)O)C(=O)O)cc1 [METHOTREXATE]
[2]
  Activity: substrate [+]

## CO[C@H]1/C=C/O[C@@]2(C)Oc3c(C)c(O)c4c(O)c(c(/C=N/N5CCN(C)CC5)c(O)c4c3C2=O)NC(=O)/C(C)=C\C=C\[C@H](C)[C@H](O)[C@@H](C)[C@@H](O)[C@@H](C)[C@H](OC(C)=O)[C@@H]1C [RIFAMPIN]
[5]
  Activity: inhibitor [(at a rough estimate) 15 % of control]

## O=C1OC(c2ccc(O)c(S(=O)(=O)[O-])c2)(c2ccc(O)c(S(=O)(=O)[O-])c2)c2c(Br)c(Br)c(Br)c(Br)c21.[Na+].[Na+] [SULFOBROMOPHTHALEIN SODIUM]
[6]
  Activity: inhibitor [(at a rough estimate) <5 % of control]

## CC[N+](CC)(CC)CC [TETRYLAMMONIUM]
[2]
  Activity: is not a substrate [-]

B1: Solute carrier family 22 member 7 (Rattus norvegicus) (protein)
chain: MGFEDLLDKVGGFGPFQLRNLVLMALPRMLLPMHFLLPVFMAAVPAHHCALPGAPANLSHQDLWLEAHLPRETDGSFSSCLRFAYPQTVPNVTLGTEVSNSGEPEGEPLTVPCSQGWEYDRSEFSSTIATEWDLVCQQRGLNKITSTCFFIGVLVGAVVYGYLSDRFGRRRLLLVAYVSSLVLGLMSAASINYIMFVVTRTLTGSALAGFTIIVLPLELEWLDVEHRTVAGVISTVFWSGGVLLLALVGYLIRSWRWLLLAATLPCVPGIISIWWVPESARWLLTQGRVEEAKKYLLSCAKLNGRPVGEGSLSQEALNNVVTMERALQRPSYLDLFRTSQLRHISLCCMMVWFGVNFSYYGLTLDVSGLGLNVYQTQLLFGAVELPSKIMVYFLVRRLGRRLTEAGMLLGAALTFGTSLLVSLETKSWITALVVVGKAFSEAAFTTAYLFTSELYPTVLRQTGLGLTALMGRLGASLAPLAALLDGVWLLLPKVAYGGIALVAACTALLLPETKKAQLPETIQDVERKSTQEEDV
[7]
  Km: 17.8 µM
[8]
  Km: 88.8 µM
